# Results published in article PMC8526916 (International Journal for Parasitology: Drugs and Drug …, 2021).
# What was measured:
# [1] = Plasma protein binding by equilibrium dialysis, rat plasma; type: in vitro ADME; settings: 5 μM
# Procedure, shortened: (§1)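 Test compound in DMSO was spiked into plasma at 5 μM; an aliquot of spiked plasma served as the 100% recovery standard. Samples were matrix-matched, extracted in 80% acetonitrile with internal standard and quantified by UPLC-MS/MS. Fraction bound = bound/(unbound + bound), corrected for matrix dilution.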
# [2] = system: Neospora caninum Nc-Spain7 tachyzoites; assay: Rectal temperatures and fever in N. caninum-infected pregnant sheep; type: in vivo; settings: days 5, 7 and 9 pi
# [3] = pregnant sheep; ref Sánchez-Sánchez et al., 2019; cited from earlier work
# NcSAG1 = assay: Commercial TgSAG1 ELISA, anti-NcSAG1 IgG in dams; type: in vivo, sheep; settings: days 21 (P < 0.01) and 42 pi (P < 0.05)
# [4] = system: Neospora caninum Nc-Spain7 tachyzoites; assay: Foetal survival in pregnant sheep infected with N. caninum at mid-pregnancy; type: in vivo
# [5] = ref Schaefer et al., 2016; cited from earlier work
# [6] = system: N. caninum soluble antigens; assay: In-house indirect ELISA, IgG against N. caninum soluble antigens in dams; type: in vivo, sheep
# Procedure, shortened: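 Dam sera were collected before infection, at 3, 5, 7 and 10 days pi, then weekly. Plates were coated with soluble N. caninum antigen and blocked; sera were diluted 1:100 in 1% BSA in PBS with 0.05% Tween 20. Detection used HRP anti-goat/sheep IgG (1:20000) with ABTS, stopped with 0.3 M oxalic acid, read at OD405 and expressed as RIPC. Analysis: repeated-measures two-way ANOVA to day 28 pi, one-way ANOVA after.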
# [7] = mice; ref Vidadala et al., 2016; cited from earlier work
# [8] = Plasma protein binding by equilibrium dialysis, mouse plasma; type: in vitro ADME; settings: 5 μM
# Procedure, shortened: as §1
# [9] = Safety monitoring of treated pregnant sheep; type: in vivo
# Procedure, shortened: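 Infected pregnant ewes received test compound orally at 100 mg/kg, 5 doses every other day from 48 h pi; uninfected controls received vehicle. A veterinarian observed animals daily for faecal consistency, blood in faeces and behavioural changes. Rectal temperature was taken daily to day 14 pi, then weekly; >40 °C counted as fever.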
# [10] = Plasma protein binding by equilibrium dialysis, dog plasma; type: in vitro ADME; settings: 5 μM
# Procedure, shortened: as §1
# Nc-Spain7 isolate = settings: in vitro, ref Winzer et al., 2015; cited from earlier work
# BKI-1294 plasma exposure = type: in vivo, sheep; settings: G1
# Procedure, shortened: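 Rasa Aragonesa ewes (12 months, seronegative), challenged i.v. with Nc-Spain7 tachyzoites. From 48 h pi, test compound was given orally by oro-ruminal probe at 100 mg/kg, 5 doses every other day. Heparinized blood was sampled at set times and plasma analysed by LC-MS/MS. Troughs were taken 48 h after each dose; values are mean ± S.D.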
# Neospora caninum = assay: qPCR parasite burden in placentomes and foetal brain; type: in vivo; settings: aborted sheep
# Procedure, shortened: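 DNA was extracted by paramagnetic-particle capture from 50–100 mg of foetal brain (three replicates each) and six placental samples per dam. Samples were screened by nested Nc5-PCR (337 bp product), with 10, 1 and 0.1 tachyzoite-equivalent controls in 100 ng sheep DNA and an uninfected-group negative. PCR-positive samples were quantified by real-time PCR; burdens compared by Mann–Whitney test.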
# [11] = system: Toxoplasma gondii oocysts; settings: sheep infected with T. gondii oocysts during pregnancy; ref Sánchez-Sánchez et al., 2019; cited from earlier work
# [12] = Plasma protein binding by equilibrium dialysis, human plasma; type: in vitro ADME; settings: 5 μM
# Procedure, shortened: as §1
# IFNγ = assay: Peripheral blood cell stimulation assay, IFNγ production; type: in vivo, sheep
# Procedure, shortened: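 Heparinized jugular blood from dams was sampled before infection, at 3, 5, 7 and 10 days pi, then weekly. Blood was cultured with soluble N. caninum antigen or ConA for 24 h at 37 °C, 5% CO2, and IFNγ measured in supernatants by enzyme immunoassay. Analysis: repeated-measures two-way ANOVA to day 28 pi, one-way ANOVA afterwards; mean ± S.D.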
smiles,measurement,setting,value
CCOc1ccc2cc(-c3nn(CC4CCN(C)CC4)c4ncnc(N)c34)ccc2c1 [BKI-1294],plasma protein binding (bound),[1],85%
same,rectal temperatures versus infected/untreated group,[2],significantly lower increase in rectal temperatures
same,safety of repeated oral administration,[3],"safe, both locally and systemically"
same,anti-NcSAG1 IgG levels versus infected/untreated group,NcSAG1,lower anti-NcSAG1 IgG levels
same,median day of foetal death,[4]; G1 infected/treated (G2: 45),44 day pi
same,"foetal mortality (sheep whose foetuses died, 7 out of 8)","[4]; G1 infected/treated, same in G2 untreated",87%
same,foetal survival rate versus infected/untreated group,[4]; log-rank test,no significant differences
same,PPB in mice,[5],85%
same,IgG levels against N. caninum soluble antigens versus infected/untreated group,"[6]; days 14, 21 and 28 pi",lower antibody response
same,IgG levels against N. caninum soluble antigens versus infected/untreated group,[6]; from day 35 pi onwards,no significant differences
same,CNS crossing,[7],30%
same,bioavailability lower than BKI-1553,[7],30 fold
same,plasma clearance,[7],high plasma clearance
same,plasma protein binding (bound),[8],85%
same,safety of oral administration,"[9]; N. caninum-infected pregnant sheep, oral 100 mg/kg x5",safe
same,"Diarrhoea, bloody stools, and behavioural disorders","[9]; oral 100 mg/kg, 5 doses every other day, pregnant sheep",not observed
same,plasma protein binding (bound),[10],52%
same,IC50,Nc-Spain7 isolate,270 ± 20 nM
same,trough plasma concentrations,BKI-1294 plasma exposure; 48 h after 1st oral dose of 100 mg/kg,0.7 ± 0.4 µM
same,trough plasma concentrations,BKI-1294 plasma exposure; 48 h after 2nd oral dose of 100 mg/kg,0.7 ± 0.4 µM
same,trough plasma concentrations,BKI-1294 plasma exposure; 48 h after 3rd oral dose of 100 mg/kg,0.9 ± 0.5 µM
same,trough plasma concentrations,BKI-1294 plasma exposure; 48 h after 4th oral dose of 100 mg/kg,1.4 ± 1.1 µM
same,trough plasma concentrations,BKI-1294 plasma exposure; 48 h after 5th oral dose of 100 mg/kg,1.3 ± 0.8 µM
same,parasite burden in placentomes versus infected/untreated group,Neospora caninum,No significant differences
same,efficacy against abortion,[11],71%
same,efficacy against vertical transmission,[11],53%
same,plasma protein binding (bound),[12],85%
same,IFNγ levels versus infected/untreated group,"IFNγ; day 7 pi, blood stimulated with N. caninum antigen, P < 0.0001",higher IFNγ levels
same,IFNγ levels relative to infected/untreated group,"IFNγ; days 14, 21 and 28 pi, not significant",approximately 10 fold
